PMI act: phosphomannose isomerase (human) activation; activation factor at 20 µM; AID 1214; purified human PMI, coupled resazurin fluorescence, 20 min; stronger effect = higher value; 1 = vehicle control, 0 substrate-free wells; P34949; hit rate 0.005% among 190,000;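 active means activation factor of 2 or more at 20 µM, relative to plate controls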
L major viab: inhibitors of Leishmania major promastigote growth. Leishmania major promastigotes, resazurin fluorescence viability. inhibition, % at 10 µM. hit rate 9% among 200,000; in the data active means inhibition above about 50%;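 further: promastigotes grown with compound for 44 hours at 28 °C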
WT yeast gro inh: growth inhibition of WT yeast, mitochondrial fusion screen. mitochondrial fusion phenotypic screen, WT strain. inhibition, % at 10 µM. hit rate 2.1% among 190,000. AID 1362; in the data active means inhibition above about 58%; tested in S. cerevisiae
m-calpain inh: calpain II (pig) inhibition | purified calpain II, fluorogenic peptide substrate, 30 min | inhibition, % at 16 µM | hit rate 0.37% among 220,000;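 active means inhibition above about 50%, limit read from the data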
PMI act satM6P: increases human PMI activity with near-saturating mannose 6-phosphate; P34949; coupled PMI enzyme assay, resazurin fluorescence, 20 min; stronger effect = higher value; 1 = untreated enzyme, 0 = substrate-free blank; activation factor at 20 µM; hit rate 0.34% among 190,000; AID 1216;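 active means activation factor of 2 or more at 20 µM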
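Test system: human phosphomannose isomerase with PGI, G6PDH, diaphorase coupling enzymes; amount: 15 ng/mL PMI; incubation: enzyme reaction with compound 20 min at room temperature; technique: resorufin fluorescence (Ex 544/Em 590 nm) from resazurin via diaphorase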
Rad51 HR inh: blocks human Rad51 in homologous recombination; hRad51 DNA strand exchange, fluorescence dequenching; hit rate 0.085% among 200,000; inhibition, % at 10 µM;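 active means inhibition above 40% at the single screening dose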;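 further: 0% = DMSO control wells and 100% = blanks with heterologous ssDNA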
Target sequence (Q06609 whole entry, looked up): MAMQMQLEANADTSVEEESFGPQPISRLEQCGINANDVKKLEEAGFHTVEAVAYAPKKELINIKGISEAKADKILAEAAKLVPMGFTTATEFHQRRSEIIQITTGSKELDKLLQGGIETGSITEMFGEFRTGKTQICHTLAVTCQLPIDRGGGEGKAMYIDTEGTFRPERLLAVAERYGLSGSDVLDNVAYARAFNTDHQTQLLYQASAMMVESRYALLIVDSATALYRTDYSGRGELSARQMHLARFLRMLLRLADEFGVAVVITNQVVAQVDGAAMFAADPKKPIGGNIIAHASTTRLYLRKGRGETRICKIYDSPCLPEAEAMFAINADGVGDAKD
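material = hRad51 filaments on single-stranded DNA | reagent = Donor/quencher-labelled 47-bp dsDNA substrate | compound = 10 µM final, single point | schedule = strand-exchange reaction 15 min at room temperature | measured by = fluorescein emission 520 nm, excitation 485 nm | read-out basis = % inhibition versus plate control and blank means | benchmarks = plate controls and plate blanks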
Starred values were filed as active, the others as inactive; i = inactive; . = no result given. In the library only some 9.8% were active in any assay of this set; here they are far more common.

SMILES	PMI act	L major viab	WT yeast gro inh	m-calpain inh	PMI act satM6P	Rad51 HR inh
O=[N+]([O-])c1cc(S(=O)(=O)Nc2ccccc2)ccc1N1CCN(c2ccc(O)cc2)CC1	0.9	79*	18	-8	0.8	17
Nc1nc(SCC(=O)Nc2ccccc2Sc2ccccc2)n[nH]1	0.9	-14	8	9	0.9	2
Cc1ccc(C(=O)OCC(=O)c2c[nH]c3ccccc23)cc1S(=O)(=O)N1CCCCC1	0.8	13	9	15	0.8	24
CN1CCN(C(=S)c2ccc(Br)cc2)CC1	1	85*	-19	-12	1	2
CC1(C)Cn2c(nc(=O)c3c2NCN(CCc2ccccc2)C3)S1	1.1	-3	6	16	1.1	.
COc1cccc(N=C2C(=O)N3CCCc4cccc2c43)c1	0.9	26	-4	-24	0.8	.
CCN(CC)C(=O)C(=O)c1cc(C)n(-c2ccc(F)cc2)c1C	1	-5	-12	-1	1	3
CN1CCN(CC(O)COc2ccc(C34CC5CC(CC(C5)C3)C4)cc2)CC1 (stereo not drawn)	1.1	100*	97*	-18	1.2	3
CS(=O)(=O)N(CC(=O)N1CCN(C(c2ccccc2)c2ccccc2)CC1)C1CCCCC1	1	92*	12	0	1	1
CN(Cc1ccccc1)C(=O)C1CCN(Cc2ccc(F)cc2)CC1	1	89*	-2	-14	1	0
Cc1cc(CC(C)C)n(-c2nc3ccccc3c(=O)n2OCC(=O)N(C)C)n1	1	-2	-4	27	1	6
CS(=O)(=O)NCCCNc1ccc(C(F)(F)F)cc1[N+](=O)[O-]	.	.	.	8	.	3
COc1ccc(-n2c(-c3ccc(Br)cc3)c[n+]3c2CCc2ccccc2-3)cc1	0.9	100*	35	9	1	.
N#Cc1c(-c2ccc(Br)cc2)cc(-c2cccnc2)nc1N	1.1	4	-10	-59	1	.
Cc1c(-c2cccc(NC(=O)c3ccco3)c2)nc2ncccn12	1.1	100*	0	i	1.1	-29
O=S(=O)(NC1CCCCC1Sc1ncccn1)c1ccc(Cl)cc1 (stereo not drawn)	1.3	38	6	7	1.3	4
COCCN(CCOC)C(=O)c1ccc(SCc2ccc(C)cc2)c([N+](=O)[O-])c1	0.9	-8	5	-4	0.9	1
COc1cc(/C=N/Nc2nc(Nc3ccccc3)nc(N3CCCCC3)n2)ccc1OCC(=O)O	1.2	-11	1	-63	1	23
Fc1ccccc1N1CCN(C(c2cccs2)c2nnnn2CCc2ccccc2)CC1 (stereo not drawn)	1	48	12	55*	1	.
O=C(O)c1cc2c(s1)CCCC2	1	-7	7	18	1	1
CCCOc1ccc(/C(O)=C2/C(=O)C(=O)N(CCCn3ccnc3)C2c2cccnc2)cc1 (stereo not drawn)	.	.	.	12	.	25
CC[C@H](C)[C@H](NC(=O)c1ccccc1)C(=O)Nc1ccc(S(=O)(=O)Nc2cc(C)nc(C)n2)cc1	.	.	.	-3	.	25
O=S1(=O)CCN(Cc2cccc(C(F)(F)F)c2)CC1	1.1	-4	1	7	1.1	27
COc1ccc2ccccc2c1CN1CCN(Cc2ccccc2)CC1	1.1	56*	-1	-17	1.1	0
CN1CCN(C(=O)CCn2nc(-c3ccccc3)c3ccccc3c2=O)CC1	0.6	54*	29	15	0.9	-3
SMILES	PMI act	L major viab	WT yeast gro inh	m-calpain inh	PMI act satM6P	Rad51 HR inh
Cc1ccc(N2C(=O)[C@@H]3[C@H](C2=O)[C@H]2C=C(C(=O)c4ccccc4)C=CN2[C@@H]3C(=O)c2ccc(Cl)cc2)cc1	1.6	-1	10	-61	2.1*	-6
NC(=O)c1ccccc1OC1CCC1	.	.	.	-8	.	8
COc1ccc(C(c2nnnn2CCc2ccccc2)N2CCN(C3CCCC3)CC2)cc1 (stereo not drawn)	1.1	99*	-8	30	1	-7
Cn1c(N)c(C(=O)COC(=O)CSc2cccc3cccc(Cl)c23)c(=O)n(C)c1=O	1.1	-4	-55	-22	0.8	2
Cc1ccc(N2C(=O)CC(NNc3nc4ccccc4s3)C2=O)cc1C (stereo not drawn)	0.9	56*	5	8	0.9	-1
O=C(/C=C/c1ccc(-c2ccccc2[N+](=O)[O-])o1)c1ccco1	0.9	59*	57	-11	0.5	-5
COc1ccc(CNC(=O)c2coc(=O)c3ccccc23)cc1	1.2	3	-2	15	1.1	5
CCCCc1nnc(NC(=O)COc2ccc3c(C)cc(=O)oc3c2)s1	.	.	.	8	.	-5
CCOC(=O)N1CCC(NC(=O)c2ccc3c(c2)ncn3C2CCCC2)CC1	1.1	-2	5	77*	1.1	.
CC(=O)c1ccc(NC(=O)COC(=O)c2c3c(nc4ccccc24)/C(=C\c2cccs2)CCC3)cc1	0.9	97*	-7	-26	0.9	4
Cc1onc(-c2ccccc2)c1C(=O)NCC(O)c1ccccc1 (stereo not drawn)	.	.	.	-10	.	8
Cc1ccc(NC(=O)c2ccccc2Cl)c(Cl)c1	1	3	2	13	0.9	6
CCOC(=O)c1cnc(SC2CCc3ccccc3C2=O)nc1N (stereo not drawn)	0.8	-10	5	59*	0.5	1
COc1ccc(Cn2nnnc2C(c2cc3ccc(OC)cc3[nH]c2=O)N2CCC(C)CC2)cc1 (stereo not drawn)	1.2	16	-4	-53	1.6	0
CC1CC(=O)NN1C(=O)c1ccccc1 (stereo not drawn)	.	.	.	-2	.	11
COc1ccc(/C=N/NC(=O)c2ccc(N(C)S(=O)(=O)c3ccccc3)cc2)cc1OC	0.9	67*	0	-44	0.9	5
Cc1ccc(CNc2ccc(N3C(=O)CCCC3=O)cc2[N+](=O)[O-])cc1	1	-4	11	-1	1	-2
CCCc1[nH]nc2c1C(C1CCCCC1)C(C#N)=C(N)O2 (stereo not drawn)	0.8	93*	4	-4	0.9	-10
Cc1ccc(Nc2nnc(C3C(=O)N(C)C4(C)CC3c3cc(Br)ccc3O4)s2)cc1 (stereo not drawn)	0.8	69*	55	-32	0.8	-3
O=C(CN1C(=O)C2CC=CCC2C1=O)Nc1nccs1 (stereo not drawn)	0.9	.	-20	-14	0.9	52*
O=[N+]([O-])c1cc(C(F)(F)F)ccc1NCCNC(=S)Nc1ccc(Cl)cc1	0.8	101*	-1	52*	0.9	.
CN(C)CCNC(=O)c1ccc(CS(=O)(=O)c2ccc(Br)cc2)o1	.	77*	12	.	.	-4
CC(CCc1ccccc1)NC(=O)C(Cc1ccccc1)NS(=O)(=O)c1cccs1 (stereo not drawn)	0.9	89*	24	0	1	-318
NC(=S)N/N=C/c1ccc(-c2ccc(Cl)c(Cl)c2)o1	1.3	96*	69*	-168	1.5	3
Cc1cccc(C(=O)N2CCC(Cc3ccccc3)CC2)c1[N+](=O)[O-]	0.9	53*	7	0	1.1	-5
CCN(c1cccc(C)c1)S(=O)(=O)c1cccc(C(=O)O)c1	1.1	-10	-3	-19	1.2	3

From PubChem
